Compound activity deposited in PubChem BioAssay by several laboratories.
In the library only some 9.6% were active in any assay of this set; here they are far more common.
TNAP act hiacc: activators of human TNAP at high phosphate acceptor concentration. purified TNAP, CDP-star luminescence, 1 M DEA, 30 min; stronger effect = higher value; 0 = EDTA background, 1 = DMSO-only activity. P05186. activation factor at 20 µM. 200,000 tested, under 10 active;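 active = activation factor at least 2 at 20 µM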
Target sequence (P05186 whole entry, looked up): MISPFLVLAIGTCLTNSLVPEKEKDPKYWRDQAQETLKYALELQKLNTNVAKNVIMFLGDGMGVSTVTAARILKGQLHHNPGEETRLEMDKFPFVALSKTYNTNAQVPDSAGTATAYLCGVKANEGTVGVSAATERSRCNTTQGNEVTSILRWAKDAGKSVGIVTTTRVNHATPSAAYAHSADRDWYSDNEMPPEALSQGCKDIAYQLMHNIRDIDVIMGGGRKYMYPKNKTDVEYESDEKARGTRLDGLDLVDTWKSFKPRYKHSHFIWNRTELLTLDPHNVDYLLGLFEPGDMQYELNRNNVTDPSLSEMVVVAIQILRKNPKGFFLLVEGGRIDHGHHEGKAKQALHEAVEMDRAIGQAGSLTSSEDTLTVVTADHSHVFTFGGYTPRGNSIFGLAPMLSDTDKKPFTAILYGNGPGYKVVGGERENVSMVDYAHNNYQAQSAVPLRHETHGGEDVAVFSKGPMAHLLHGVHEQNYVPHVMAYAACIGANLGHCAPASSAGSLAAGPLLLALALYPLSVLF
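system = human TNAP | amount = enzyme diluted 1/800 final | reagent = 100 µM CDP-star substrate | signal = luminescent substrate turnover signal | dosing = one dose, 20 µM | benchmarks = EDTA negative control, DMSO positive control | measure = activation factor | timing = 30 min reaction, room temperature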
L major viab: inhibitors of Leishmania major promastigote growth; actives 9% (n = 200,000); inhibition, % at 10 µM; AID 1063; Leishmania major promastigotes, resazurin fluorescence viability; in the data active = inhibition above about 50%;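 also: promastigotes grown with compound for 44 hours at 28 °C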
HCT116 PTEN-null: PTEN-deleted cell growth suppression; AID 827; viability, % at 10 µM; HCT116 PTEN-null viability, CellTiter-Glo, 60 h; stronger effect = lower value; actives 1.2% (n = 140,000);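 active = viability at or below a set limit, 4 SD under the median of all tested compounds, cut at about 3.7% in these data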;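 also: PTEN knockout HCT116 line with beta catenin targeted HCT116 as companion control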
TNAP inh no acc: inhibitors of human TNAP without phosphate acceptor. inhibition, % at 20 µM. purified TNAP, CDP-star luminescence, 30 min. P05186. actives 0.26% (n = 200,000);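 active = tissue-nonspecific alkaline phosphatase inhibition above about 50% at 20 µM in the single-dose screen, limit read from the data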;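 also: 0% = DMSO negative control and 100% = EDTA positive control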
HCT116 bCat-KO: beta-catenin-lacking colon tumor cell growth suppression; viability, % at 10 µM; HCT116 beta-catenin knockout viability, CellTiter-Glo, 60 h; stronger effect = lower value; actives 1.5% (n = 140,000);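 active = viability at or under a set limit, the compound median less 4 SD, cut at about 6% in these data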;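 also: 0% = Hyamine 1622 control at 20 µM and 100% = untreated cell control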
TNAP inh hi DEA: inhibitors of human TNAP at high phosphate acceptor concentration; P05186; purified TNAP, CDP-star luminescence, 1 M DEA; inhibition, % at 20 µM; actives 0.03% (n = 200,000); AID 1135;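 active = over 50% inhibition of tissue-nonspecific alkaline phosphatase at 20 µM in the single-dose screen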;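 also: plate controls were DMSO wells for no effect and EDTA-quenched wells as full inhibition for full effect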
* = called active by the depositor; / = no result shown.

SMILES | TNAP act hiacc | L major viab | HCT116 PTEN-null | TNAP inh no acc | HCT116 bCat-KO | TNAP inh hi DEA
CC(C)CC1CCCCC1OC(=O)C[N+]1(C)CCCCC1 (centres undefined) | 1 | -2.6 | / | -4.9 | / | -0.4
CCNc1ccc(Br)cc(C(=O)/C=C/c2c(Cl)cccc2Cl)c1=O | 0.9 | 100.3* | 1.5* | 15.8 | 3.5* | 9.0
COc1cccc(CN(C)C(=O)c2cccc(OC3CCN(C4CCCC4)CC3)c2)c1 | 1.1 | 63.5* | / | -4.2 | / | -7.3
COc1cc(C(C[N+](=O)[O-])c2c(C)[nH]c3ccccc23)ccc1O (centres undefined) | 1 | 4.5 | 80.8 | -2.1 | 86.9 | -0.3
CC1c2nc3ccccc3n2C(CC(=O)NC2CC2)C(=O)N1Cc1ccccc1 (centres undefined) | 1 | -2.0 | / | -7.0 | / | 0.4
O=C(c1ccc(Br)s1)N1CCN(Cc2ccc3c(c2)OCO3)CC1 | 1.1 | 81.9* | 66.7 | -10.2 | 70.9 | -7.7
CCc1cccc(CC)c1NC(=S)NCCc1c(C)[nH]c2ccccc12 | 1 | 38.4 | 18.2 | -13.2 | 10.8 | -4.0
Cc1ccccc1NC(=O)COC(=O)/C=C/c1cn(-c2ccccc2)nc1-c1cccnc1 | 1 | 52.9* | 90.1 | -0.1 | 100.3 | -1.8
Nc1c(S(=O)(=O)c2ccccc2)c2nc3ccccc3nc2n1/N=C/c1cccc(O)c1 | 1.1 | 91.1* | 3.6* | -12.7 | 8.6 | -5.9
CCC(c1nnnn1Cc1ccco1)N(Cc1ccccc1OC)Cc1cc2cc(C)ccc2[nH]c1=O (centres undefined) | 1.1 | 2.7 | 40.0 | -6.3 | 55.4 | -8.2
CCc1ccc(-c2nn(-c3ccccc3)cc2C2SCC(=O)N2Cc2ccco2)cc1 (centres undefined) | 1.1 | 98.1* | 44.0 | -5.3 | 53.5 | -7.9
CCCCCOP(=O)(OCCCCC)C1(NS(=O)(=O)c2ccccc2)C=CC(=O)c2ccccc21 (centres undefined) | 1 | 99.7* | 69.8 | -2.9 | 84.9 | -3.6
Cc1ccc(S(=O)(=O)N(C)c2ccccc2C(=O)NC2CCCC2)cc1 | 1 | 36.3 | 92.2 | -20.9 | 85.0 | -3.4
Cc1ccccc1S(=O)(=O)/N=C(/c1ccccc1)N1CCOCC1 | 1 | -1.4 | / | -7.6 | / | -2.8
CC(=O)c1cc(C(=O)N2CCc3c([nH]c4ccccc34)C2C2CCCCC2)[nH]n1 (centres undefined) | 1.1 | 5.8 | / | -10.4 | / | -8.9
CCOC(=O)C1(CC2CC2)CCN(Cc2cnc(-c3ccc(OC)cc3)nc2)CC1 | 1.1 | 44.3 | / | -8.0 | / | -8.5
CCN(CC)S(=O)(=O)c1cccc(NC(=O)Nc2cccc(C(F)(F)F)c2)c1 | 1 | 100.5* | 3.2* | -30.5 | 4.2* | -3.9
O=c1[nH]c(CN2CCCCC2)nc2ccccc12 | 1 | -0.6 | 84.8 | -2.5 | 102.5 | -3.6
O=C(CN1CCN(Cc2ccc3c(c2)OCO3)CC1)Nc1ccc(F)cc1 | 1 | 96.7* | 96.8 | -9.0 | 88.7 | 0.1
CC(C)(C)OC(=O)C(Cc1ccc(OC(C)(C)C)cc1)NC(=O)CNC(=O)OCc1ccccc1 (centres undefined) | 1.1 | 16.7 | 79.9 | -8.5 | 76.3 | -6.2
COC(=O)c1cc(C(=O)c2ccc(Cl)cc2)n2c(=O)/c(=C\N(C)C)sc12 | 0.9 | 9.5 | / | -3.3 | / | 5.0
Cc1nnc(SCC(=O)NNC(=O)c2ccccc2)n1-c1ccccc1 | 1 | 66.2* | 101.1 | -2.7 | 98.9 | 1.7
O=C1c2ccccc2C(=O)N1CC(=O)N1c2ccccc2CCc2ccccc21 | 1.1 | -2.0 | 80.8 | -1.0 | 83.8 | -7.7
COc1ccc(CNC(=O)C(=O)NCC2OCCN2S(=O)(=O)c2cccs2)cc1 (centres undefined) | 1 | -3.9 | 92.3 | -3.9 | 99.8 | -1.9
Cc1ccc2c(c1)c1c3n2CCN(C(=O)CN2CCN(C)CC2)C3CCC1 (centres undefined) | 1.1 | 20.6 | 0.8* | -12.3 | 1.0* | -5.7
SMILES | TNAP act hiacc | L major viab | HCT116 PTEN-null | TNAP inh no acc | HCT116 bCat-KO | TNAP inh hi DEA
Cc1cc(C)c2sc(N(CCN(C)C)C(=O)c3c(F)cccc3F)nc2c1 | 1 | 25.5 | / | 4.8 | / | 4.5
CC(OC(=O)c1ccc2c(=O)n3c(nc2c1)CCCCC3)C(=O)Nc1ccc(Cl)cn1 (centres undefined) | 1 | -4.2 | 90.8 | 3.6 | 96.7 | -1.0
COc1cccc(-n2nc(C#N)c(Cl)cc2=O)c1 | 1.1 | 100.2* | / | -11.8 | / | -6.0
CN(C)S(=O)(=O)c1ccc(C(=O)Nc2ccccc2[N+](=O)[O-])cc1 | 1 | 65.7* | 77.0 | -8.3 | 90.6 | -2.8
CCC(C)c1ccccc1OCCn1ccnc1 (centres undefined) | 1.1 | 69.1* | 97.8 | -3.7 | 83.1 | -5.4
CC1CN(Cc2nc3ccccc3c(=O)[nH]2)CC(C)O1 (centres undefined) | 1 | -2.8 | / | 2.8 | / | -3.5
CCOC(=O)/C(=C\c1cccc(O)c1)c1nc2sc(C)c(C)c2c(=O)[nH]1 | 0.9 | 99.5* | 52.0 | -2.6 | 58.4 | 5.2
COc1ccc(CN2CCN(Cc3nc4ccccc4s3)CC2CCO)c(C)c1C (centres undefined) | 1 | 9.8 | / | -4.0 | / | -2.4
COc1ccc(NS(=O)(=O)c2ccc(C)c(NC(=O)NC3CCCCC3)c2)cc1 | 1 | 99.3* | 70.7 | 14.3 | 76.2 | -2.6
Cc1cccc(N/C=C(\[N+](=O)[O-])S(=O)(=O)c2ccccc2)c1C | 1 | -6.3 | / | -11.6 | / | -2.8
CCOc1ccc(C(=O)Nc2cccc(NC(=O)c3cccs3)c2)cc1[N+](=O)[O-] | 1 | 34.3 | 75.1 | -16.1 | 85.1 | -2.2
COc1ccc2[nH]c(C)c(CCNC(=S)Nc3cccc(C)c3C)c2c1 | 1 | 61.1* | 66.9 | -6.2 | 87.5 | 1.5
CCOC(=O)c1nn(-c2ccccc2C)c2nc(-c3ccc(C)cc3)c(C#N)c(=O)n12 | 1.1 | 0.1 | 68.8 | -9.3 | 62.0 | -5.4
S=C(NCC1CCCO1)NC1CC1 (centres undefined) | 1.1 | -3.6 | / | -10.4 | / | -8.2
CCc1nc2c(c(=O)c3ccccc3n2C)c(=O)n1C1CCCCCC1 | 1 | 7.3 | 6.0 | -0.4 | 11.2 | -0.4
CNC(=S)N(Cc1cc2cc(C)cc(C)c2[nH]c1=O)C1CCCC1 | 1 | 60.1* | / | -3.3 | / | -2.5
CCCN(CCO)Cc1ccc2ccccc2c1 | 1 | 3.3 | 87.9 | -10.6 | 90.5 | -4.6
CC(NC(=O)c1ccccc1)c1nc2ccccc2n1Cc1ccc(C#N)cc1 (centres undefined) | 1 | 18.8 | 88.5 | -2.6 | 78.2 | -2.6
CSc1cccc(NC(=S)N2CCC(N(C)C3CCCCC3C)CC2)c1 (centres undefined) | 1 | 82.1* | / | -15.8 | / | 2.1
O=C(Nc1ccc(S(=O)(=O)N2CCCCC2)cc1)C1CCCN(C(=O)c2ccc(Cl)cc2)C1 (centres undefined) | 1.1 | 55.7* | 39.9 | -16.9 | 40.3 | -7.7
CCSc1nnc(NC(=O)CSc2ncccn2)s1 | 1.1 | 1.1 | 101.7 | -16.8 | 104.8 | -5.8
CC1CCCN(C(=O)C2CCN(CCCc3ccccc3)CC2)C1 (centres undefined) | 1.1 | 81.2* | 98.0 | 3.6 | 102.1 | -7.5
Oc1ccc(Br)cc1-c1nc2cnccn2c1NC1CCCC1 | 1 | 3.9 | 1.9* | -5.6 | 1.3* | -1.7
